Screening results (PubChem BioAssay)
An excerpt weighted towards active compounds, which were near 3.7% of everything screened.
KCNQ1 block: blocks the human KCNQ1 potassium channel | P51787 | CHO-K1 KCNQ1, FluxOR thallium flux fluorescence; stronger effect = higher value | B-score at 10 µM | hit rate 1.3% among 310,000 | AID 2642;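 active means compounds whose thallium flux B-score, printed positive for inhibition, exceeds three library SD while starting fluorescence stays within three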;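 further: channel opened by potassium depolarization with thallium stimulus after 20 min compound exposure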
KCNK9 inh: blocks the human KCNK9 two-pore domain potassium channel | Q9NPC2 | HEK293 KCNK9, FluxOR thallium flux fluorescence; stronger effect = lower value | B-score at 10 µM | hit rate 1.2% among 310,000 | AID 488922;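 active means ratio B-score over 3 SD below the library mean, with starting fluorescence within 5 SD of its mean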;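 further: negative B-score means less thallium flux so channel inhibition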
KCNQ1 act: potentiators or activators of human KCNQ1 potassium channel. P51787. CHO-K1 KCNQ1, thallium flux FluxOR fluorescence; stronger effect = higher value. B-score at 10 µM. hit rate 0.35% among 310,000. AID 2648;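 active means fluorescence ratio B-score, a plate-corrected score, at least three library SD, with initial intensity B-score within 5 SD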
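System: CHO-K1 cells stably expressing KCNQ1 / Medium: assay buffer for compound exposure, DMSO matched across wells / Reagent: thallium- and potassium-containing depolarizing buffer / Compound: one concentration, matched DMSO / Incubation: 20 min compound pretreatment at room temperature / Measured by: kinetic FluxOR fluorescence, 10 s baseline plus 110 s post-stimulus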
hERG rescue: compounds protecting human hERG from proarrhythmic drug block. Q12809. CHO-hERG, FluxOR thallium flux, dofetilide IC70 present. activation (rescue from dofetilide block), less the hit threshold, % at 10 µM. hit rate 0.51% among 310,000;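 active means activation above the mean of controls blocked by dofetilide plus 5 SD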;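 further: thallium influx through hERG after potassium depolarization seen as dye fluorescence rise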
Target sequence (Q12809 whole entry, looked up): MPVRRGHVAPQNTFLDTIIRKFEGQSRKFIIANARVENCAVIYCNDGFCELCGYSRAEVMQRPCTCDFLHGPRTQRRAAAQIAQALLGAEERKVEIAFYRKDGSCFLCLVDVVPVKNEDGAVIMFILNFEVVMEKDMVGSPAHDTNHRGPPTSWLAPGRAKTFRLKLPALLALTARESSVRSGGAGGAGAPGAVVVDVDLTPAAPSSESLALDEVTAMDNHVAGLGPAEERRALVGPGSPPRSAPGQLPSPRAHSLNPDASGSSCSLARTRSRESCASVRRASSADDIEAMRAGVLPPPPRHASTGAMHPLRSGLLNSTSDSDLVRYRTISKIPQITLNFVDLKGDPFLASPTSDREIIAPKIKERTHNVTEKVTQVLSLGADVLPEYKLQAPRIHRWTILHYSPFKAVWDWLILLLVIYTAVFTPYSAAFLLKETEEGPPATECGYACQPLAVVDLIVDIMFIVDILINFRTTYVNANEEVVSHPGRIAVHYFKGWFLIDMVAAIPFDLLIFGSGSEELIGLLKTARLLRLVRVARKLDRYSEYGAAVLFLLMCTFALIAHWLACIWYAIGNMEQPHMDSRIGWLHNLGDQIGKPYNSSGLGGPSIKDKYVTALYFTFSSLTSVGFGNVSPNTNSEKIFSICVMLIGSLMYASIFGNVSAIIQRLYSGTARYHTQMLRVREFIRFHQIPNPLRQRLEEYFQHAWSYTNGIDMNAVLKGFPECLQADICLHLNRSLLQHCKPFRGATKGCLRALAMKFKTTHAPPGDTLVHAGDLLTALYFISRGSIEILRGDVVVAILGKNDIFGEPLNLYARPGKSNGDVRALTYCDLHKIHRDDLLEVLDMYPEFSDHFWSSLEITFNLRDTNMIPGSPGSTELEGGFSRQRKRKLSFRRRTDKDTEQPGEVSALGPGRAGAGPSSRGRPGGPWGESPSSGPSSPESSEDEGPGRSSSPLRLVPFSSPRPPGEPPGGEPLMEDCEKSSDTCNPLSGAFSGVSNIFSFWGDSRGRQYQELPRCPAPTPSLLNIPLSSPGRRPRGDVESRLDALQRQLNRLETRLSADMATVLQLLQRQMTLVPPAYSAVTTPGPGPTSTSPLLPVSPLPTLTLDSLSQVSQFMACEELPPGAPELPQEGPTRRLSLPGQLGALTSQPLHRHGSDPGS
Kir21 inh: Kir2.1 (mouse) channel inhibition. HEK293-Kir2.1, FluxOR thallium flux fluorescence; stronger effect = lower value. B-score at 10 µM. hit rate 0.85% among 310,000. AID 1672;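 active means fluorescence ratio B-score at or below minus 3 SD of library scores, with starting-brightness B-score within 2 SD, cut at about -4.2 in these data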;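 further: channel flux triggered by added potassium and thallium sulfate stimulus; B-score of peak minus minimum fluorescence over baseline after thallium stimulus; more negative B-score means stronger Kir2.1 block with less thallium influx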
KCNK3 inh: human KCNK3 channel inhibition, primary screen; CHO-KCNK3 thallium flux, FluxOR fluorescence; stronger effect = lower value; O14649; B-score at 10 µM; hit rate 0.84% among 340,000;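 active means B-score under library mean minus 4 SD, starting fluorescence ratio at most library mean plus 5 SD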;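 further: more negative B-score means stronger inhibition of thallium flux through KCNK3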
Starred values were filed as active, the others as inactive.

Results for CC(=O)c1cccc(NC(=O)C(=O)Nc2cccc3ccccc23)c1 ?
KCNQ1 block: inactive; KCNK9 inh: inactive; KCNQ1 act: inactive; hERG rescue: 5.2*; Kir21 inh: -1.2; KCNK3 inh: inactive

How did O=C(O)C1(O)C[C@@H](O)C(O)[C@H](O)C1 (stereo partly specified) do in these assays?
KCNK3 inh: inactive

Results for Cc1ccc(-n2nc3c(N4CCC(C(=O)NCc5ccccc5C)CC4)nnc(C)c3c2C)cc1 ?
KCNQ1 block: 7*; KCNK9 inh: inactive; KCNQ1 act: inactive; hERG rescue: -9; Kir21 inh: -1.5; KCNK3 inh: inactive

Results for COc1ccc(CCNC(=O)c2cc3ccccc3oc2=O)cc1 ?
KCNQ1 block: inactive; KCNK9 inh: inactive; KCNQ1 act: inactive; hERG rescue: 7.8*; Kir21 inh: 0.86; KCNK3 inh: inactive

Results for COc1cc(OC)c(OC)cc1CN1CCCC(C(=O)c2ccc3c(c2)OCO3)C1 (stereo unspecified) ?
KCNQ1 block: inactive; KCNK9 inh: inactive; KCNQ1 act: inactive; hERG rescue: -8; Kir21 inh: 0.36; KCNK3 inh: inactive

Results for CC(=O)C1=C(C)NC(SCC(=O)c2ccc(C)cc2)=C(C#N)C1c1ccco1 (stereo unspecified) ?
KCNQ1 block: 6*; KCNK9 inh: inactive; KCNQ1 act: inactive; hERG rescue: -12; Kir21 inh: 1.6

What do the screens show for `Cc1[nH]c(C)c(S(=O)(=O)N2c3ccccc3CC2C)c1C(=O)N1CCCCC1` (stereo unspecified)?
KCNQ1 block: inactive; KCNK9 inh: inactive; KCNQ1 act: inactive; hERG rescue: -7; Kir21 inh: -0.14; KCNK3 inh: inactive

What do the screens show for `COc1ccc(C=O)c(OCc2cn(CC(=O)c3ccc(O)cc3)nn2)c1`?
KCNK3 inh: inactive

Results for Cc1cc(C(=O)CSc2nnc(CCC(N)=O)n2C)c(C)n1C1CC1 ?
KCNK3 inh: inactive

What do the screens show for `NC1=NC2=C(CCCC2)C2(CCCCC2)S1`?
KCNQ1 block: inactive; KCNK9 inh: inactive; KCNQ1 act: inactive; hERG rescue: -15; Kir21 inh: -6.7*; KCNK3 inh: inactive

How did Cn1c(C(=O)Nc2ccc3c(c2)OCCO3)cc2sccc21 do in these assays?
KCNQ1 block: inactive; KCNK9 inh: inactive; KCNQ1 act: inactive; hERG rescue: -10; Kir21 inh: -2.3; KCNK3 inh: inactive

What do the screens show for `C(=C\c1nc(N2CCCC2)c2ccccc2n1)/c1ccccc1`?
KCNQ1 block: inactive; KCNK9 inh: -7.2*; KCNQ1 act: inactive; hERG rescue: -18; Kir21 inh: 0.44; KCNK3 inh: inactive

How did CC(NC(C(=O)c1ccccc1)c1ccccc1)c1ccccc1 (stereo unspecified) do in these assays?
KCNK3 inh: inactive

How did COCCN1C(=O)C(CC(=O)Nc2ccc(C(C)=O)cc2)SC1=Nc1ccccc1 (stereo unspecified) do in these assays?
KCNQ1 block: inactive; KCNK9 inh: inactive; KCNQ1 act: inactive; hERG rescue: -21; Kir21 inh: -1.4; KCNK3 inh: inactive

What do the screens show for `COc1cc(OC)c(C(=O)NC23CC4CC(CC(C4)C2)C3)cc1OC`?
KCNQ1 block: inactive; KCNK9 inh: inactive; KCNQ1 act: inactive; hERG rescue: -4; Kir21 inh: 0.2; KCNK3 inh: inactive

Results for O=c1ccn(CCCBr)c(=O)[nH]1 ?
KCNQ1 block: inactive; KCNK9 inh: inactive; KCNQ1 act: inactive; hERG rescue: -3; Kir21 inh: -1.3; KCNK3 inh: inactive

How did O=C(CN1C(=O)S/C(=C\C=C\c2ccccc2)C1=O)Nc1cccc(O)c1 do in these assays?
KCNQ1 block: inactive; KCNK9 inh: inactive; KCNQ1 act: inactive; hERG rescue: -7; Kir21 inh: 0.22; KCNK3 inh: inactive

What do the screens show for `COc1ccc(C(=O)CCS(=O)(=O)c2ccc(C)cc2)cc1OC`?
KCNQ1 block: inactive; KCNK9 inh: inactive; KCNQ1 act: 8*; hERG rescue: -7; Kir21 inh: -2.2; KCNK3 inh: inactive

How did O=C(O)c1ccc(N2CC3CC(C2)c2cccc(=O)n2C3)c(NC(=S)Nc2ccc(Br)cc2)c1 (stereo unspecified) do in these assays?
KCNQ1 block: 6*; KCNK9 inh: inactive; KCNQ1 act: inactive; hERG rescue: -18; Kir21 inh: -0.79; KCNK3 inh: inactive

How did CCNC(=O)NC(=O)COC(=O)CCCc1nc2ccccc2s1 do in these assays?
KCNQ1 block: inactive; KCNK9 inh: inactive; KCNQ1 act: inactive; hERG rescue: -4; Kir21 inh: 0.03; KCNK3 inh: inactive

Results for COc1cccc(C(C(=O)NC(C)(C)C)N(C(=O)CCC(=O)Nc2cc(C)on2)c2ccc3c(c2)OCCO3)c1OC (stereo unspecified) ?
KCNQ1 block: inactive; KCNK9 inh: inactive; KCNQ1 act: inactive; hERG rescue: -6; Kir21 inh: -0.55; KCNK3 inh: inactive

How did Cc1ccc(-c2nn(-c3ccccc3)cc2CO)cc1 do in these assays?
KCNQ1 block: inactive; KCNK9 inh: inactive; KCNQ1 act: inactive; hERG rescue: -15; Kir21 inh: -0.54; KCNK3 inh: inactive
